In ChEMBL document CHEMBL4376862, “Synthesis and evaluation of novel chlorophyll a derivatives as potent photosensitizers for photodynamic therapy” (Eur J Med Chem, 2020):
Activity calls are given as the source filed them. The rule behind the calls is not given here.

Key:
[1] = Therapeutic index, ratio of TC50 for human A549 cells under dark to IC50 for human A549 cells irradiated with 1 J/cm2 of 650 nanometer laser light; assay type: toxicity, cell-based; details: read-out: TI
How it was run: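 A549 cells (F-12K, 10% FBS, 37 °C, 5% CO2) seeded 24 h, then exposed to 0–10 photosensitizer for 24 h. Dark arm: MTT 48 h later. Light arm: 650 nm laser, 1 J/cm2 (25 mW/cm2, 40 s), then MTT. A570 viability relative to control, triplicate. Ratio = dark TC50 / irradiated IC50.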

[2] = system: Mus musculus; assay: Phototoxicity in ICR mouse assessed as ear weight at 0.45 mg/kg, iv followed by 10 mW/cm2 light irradiation for 10 mins at 7 days after drug challenge measured after 1 day of light irradiation (13.2 +/- 1.6 mg); assay type: organism-based; details: in vivo
[3] = system: Mus musculus; assay: Phototoxicity in ICR mouse assessed as ear weight at 0.45 mg/kg, iv followed by 10 mW/cm2 light irradiation for 10 mins at 1 day after drug challenge measured after 1 day of light irradiation (reference value: 12.6 +/- 1.2 mg); assay type: organism-based; details: in vivo
[4] = Octanol/water partition coefficient, logP of compound by shake flask method; assay type: physicochemical
How it was run: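 Shake-flask method: equilibrium concentrations in octanol and water measured by UV-vis absorbance; log P taken as log of octanol/water concentration ratio (mg/L).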

[5] = Absorption property of compound in DMSO assessed as strong absorption wavelength at 1 x 10^-3 M by UV-spectra analysis; assay type: physicochemical; details: 1000 µM
How it was run: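 Stocks 1 mM in DMSO; spectra run over […] range (units as printed), 300–800 nm in 1 nm steps, room temperature, quartz cuvettes, UV-vis spectrophotometer.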

[6] = Induction of ROS generation in DMF solution assessed as slope of the photodegradation rate of DPBF at 2 uM followed by irradiation measured every 10 secs by spectrophotometric analysis; assay type: functional
[7] = system: A549; assay: Induction of ROS generation in human A549 cells assessed as increase in green fluorescence irradiated with 650 nanometer laser light preincubated for 4 hrs followed by DCFH-DA addition for 20 mins by fluorescent microscopic method relative to untreated control; assay type: functional, cell-based
How it was run: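 A549 cells given photosensitizer for 4 h, irradiated with 650 nm laser at 2 J/cm2, then DCFH-DA for 20 min; green emission at 525 nm (488 nm excitation) viewed by fluorescence microscopy; controls without light and laser without drug.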

[8] = system: A549; assay: Induction of apoptosis in human A549 cells assessed as early apoptotic cell in presence of 1J/cm2 light irradiation measured after 4 hrs by annexin V-FITC and propidium iodide staining based flow cytometric analysis (reference value: 0.07%); assay type: functional
How it was run: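 After PDT at 1 J/cm2, A549 cells collected 4 h later, stained with annexin V-FITC and propidium iodide per kit instructions; flow cytometry with at least 10,000 events per sample.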

[9] = system: A549; assay: Induction of apoptosis in human A549 cells assessed as early apoptotic cell incubated for 4 hrs under dark condition by annexin V-FITC and propidium iodide staining based flow cytometric analysis (reference value: 0.07%); details: a549, 4 h
[10] = system: A549; assay: Photodynamic antitumor activity against human A549 cells xenografted in BALB/c nude mouse assessed as decrease in tumor weight at 0.3 mg/kg, iv followed by laser light irradiation at 120 J/cm2 measured after 14 days; assay type: functional
How it was run: (§1)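 Male BALB/c nude mice (5–6 weeks, 14–16 g) given 2×10^6 A549 cells s.c. in 0.2 mL PBS; at 6–7 mm tumors randomized into ten groups; drug via tail vein, 650 nm diode laser 120 J/cm2 at 180 mW/cm2 24 h later; caliper volume a×b²/2, followed 14 days.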

[11] = system: A549; assay: Photodynamic antitumor activity against human A549 cells xenografted in BALB/c nude mouse assessed as increase in tumor tissue damage at 0.3 mg/kg, iv incubated for 24 hrs followed by laser light irradiation at 120 J/cm2 measured up to 14 days; assay type: functional, organism-based; how it was run: as §1
[12] = system: A549; assay: Photodynamic antitumor activity against human A549 cells xenografted in BALB/c nude mouse assessed as reduction in tumor volume at 0.3 mg/kg, iv incubated for 24 hrs followed by laser light irradiation at 120 J/cm2 measured up to 14 days; assay type: functional, organism-based; how it was run: as §1
[13] = system: A549; assay: Photodynamic antitumor activity against human A549 cells xenografted in BALB/c nude mouse assessed as survival time at 0.3 mg/kg, iv incubated for 24 hrs followed by laser light irradiation at 120 J/cm2 measured up to 70 days; assay type: functional, organism-based
How it was run: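 Nude mice bearing A549 xenografts, 0.3 mg/kg drug i.v. then 650 nm laser 120 J/cm2 at 180 mW/cm2 after 24 h; survival shown as Kaplan-Meier with log-rank test, n = 5.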

[14] = Drug uptake in BALB/c nude mouse xenografted with A549 cells assessed as drug level in tumor tissue at 0.3 mg/kg, iv measured upto 24 hrs by fluorescence assay; assay type: ADME, organism-based, Neoplasm; details: in vivo
How it was run: (§2)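 A549 tumor-bearing mice dosed via tail vein (1 mg/kg in methods; 0.3 mg/kg in text) at tumors ~150–170 mm3, n = 3; whole-body imaging 0–24 h; at 6 and 12 h mice killed, heart, liver, spleen, lung, kidney, brain, tumor imaged ex vivo, excitation 420 nm, emission 650 nm.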

[15] = Drug uptake in BALB/c nude mouse xenografted with A549 cells assessed as drug level in spleen at 0.3 mg/kg, iv measured at 12 hrs by fluorescence assay; assay type: ADME, organism-based; details: in vivo; how it was run: as §2
[16] = Drug uptake in BALB/c nude mouse xenografted with A549 cells assessed as drug level in brain at 0.3 mg/kg, iv measured at 12 hrs by fluorescence assay; assay type: ADME, organism-based; details: in vivo; how it was run: as §2
[17] = Drug uptake in BALB/c nude mouse xenografted with A549 cells assessed as drug level in tumor tissue at 0.3 mg/kg, iv measured at 12 hrs by fluorescence assay; assay type: ADME, organism-based, Neoplasm; details: in vivo; how it was run: as §2
[18] = system: Mus musculus; assay: Phototoxicity in ICR mouse assessed as change in exposed neck skin 0.45 mg/kg, iv in presence of 10 mW/cm2 light irradiation for 10 mins upto 7 days measured after 1day of light irradiation by H and E staining based microscopic analysis; assay type: organism-based; details: in vivo
[19] = system: Mus musculus; assay: Phototoxicity in ICR mouse assessed as change in skin of the backs 0.45 mg/kg, iv in presence of 10 mW/cm2 light irradiation for 10 mins upto 7 days measured after 1 day of light irradiation by H and E staining based microscopic analysis; assay type: organism-based; details: in vivo
[20] = system: Cavia porcellus; assay: Phototoxicity in guinea pig assessed as change in left ear weight 4.5 mg/kg, iv followed by 10 mW/cm2 light irradiation for 10 mins measured after 1 day of light irradiation (reference value: 39.2 +/- 1.8 mg); assay type: organism-based; details: in vivo
[21] = system: Cavia porcellus; assay: Phototoxicity in guinea pig assessed as change in auricles of left ear at 4.5 mg/kg, iv in presence of 10 mW/cm2 light irradiation for 10 mins measured after 1day of light irradiation by H and E staining based microscopic analysis; assay type: organism-based; details: in vivo
[22] = system: Cavia porcellus; assay: Phototoxicity in guinea pig assessed as change in back skin at 4.5 mg/kg, iv in presence of 10 mW/cm2 light irradiation for 10 mins measured after 1day of light irradiation by H and E staining based microscopic analysis; assay type: organism-based; details: in vivo
[23] = system: A549; assay: Photodynamic antitumor activity against human A549 cells xenografted in BALB/c nude mouse at 0.15 mg/kg, iv followed by laser light irradiation at 120 J/cm2 measured after 14 days; assay type: functional, organism-based; how it was run: as §1

logP [4] | Activity [5] | Drug uptake [14] | Drug uptake [15] | Drug uptake [16] | Drug uptake [17] | Structure (SMILES) | selectivity ratio [1] | Activity [2] | Activity [3] | K [6] | Activity [7] | Activity [8] | Activity [9] | Activity [10] | Activity [11] | Activity [12] | Activity [13] | Activity [18] | Activity [19] | Activity [20] | further results
1.59 | 660 to 670 nm | Active | Not Active | Not Active | Active | CCC1=C(C)c2cc3[nH]c(cc4nc(c5c6[nH]c(cc1n2)c(C)c6C(=O)C5)[C@@H](CCC(=O)NCC(=O)CCC(=O)O)[C@@H]4C)c(C)c3C(C)OCCO (stereo partly specified) | 8.97 | 13.4 mg | 13.3 mg | 0.027 s⁻¹ | Active | 28.92% | 4.63% | 0.0296 g | Active | Active | Active | Non-Toxic | Non-Toxic | 41.6 mg | Activity [21]: Non-Toxic; Activity [22]: Non-Toxic; Activity [23]: Active
2.36 | 660 to 670 nm | Active | Not Active | Not Active | Active | CCCCOC(C)c1c(C)c2cc3nc(c4c5[nH]c(cc6nc(cc1[nH]2)C(C)=C6CC)c(C)c5C(=O)C4)[C@@H](CCC(=O)NCC(=O)CCC(=O)O)[C@@H]3C (stereo partly specified) | 8.74 | 12.9 mg | 12.9 mg | 0.0313 s⁻¹ | Active | 2.07% | 3.16% | 0.0138 g | Active | Active | Active | Non-Toxic | Non-Toxic | 42.3 mg | Activity [21]: Non-Toxic; Activity [22]: Non-Toxic; Activity [23]: Active
